Results reported in article PMC4826778 (Bioconjugate chemistry, 2015).

Key:
[1] = Photophysical characterization; format: physicochemical; details: for ΦF: reference quinine sulfate
[2] = Frequency-domain fluorescence lifetime measurements in solution; format: physicochemical
Method in brief: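 Frequency-domain lifetimes were measured in solution (MeOH) in a 2 × 10 mm quartz cuvette at 18 °C. Excitation was a frequency-modulated 280 nm LED, with emission collected through a 305 nm long-pass filter. PPO in ethanol (τ = 1.4 ns) served as lifetime reference. Modulation-phase data were fitted to a multi-exponential decay model, judged by residuals and χ².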

[3] = Kinetic analysis of SPAAC reaction by 1H NMR; details: reaction with cyclooctyne 5 in ACN-d6/D2O (3:1, v/v)
[4] = Water solubility of azido nucleosides; format: physicochemical
[5] = Parallel artificial membrane permeability assay; format: in vitro ADME; details: for % Fraction Absorbed / Log Pe: 75 μM; for % Fraction Absorbed: 16 h, ambient temperature; for Log Pe: log of the effective permeability coefficient
Method in brief: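 PAMPA used a polycarbonate filter (0.45 μm pore) coated for 5 min with lecithin (1% or 4% in dodecane). Donor wells held test compound at 75 μM in 5% DMSO/PBS; acceptor wells held PBS. Plates were incubated 16 h at ambient temperature with gentle shaking. Acceptor concentration was measured by UV-Vis against a theoretical-equilibrium solution. Log Pe was calculated by the Wohnsland–Faller equation; at least triplicate.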

[6] = system: MCF-7 cells; experiment: MTT cell toxicity assay; format: cell-based; details: 24 h exposure, click reaction of cyclooctyne 5 with azide 2 or 21
Method in brief: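 MCF-7 cells were seeded at 1 × 10⁴ cells/mL and exposed to a range of concentrations of azide and cyclooctyne for 24 h at 37 °C in 5% CO₂. MTT (5 mg/mL solution) was added for 4 h. Medium was removed, DMSO added, and OD read at 595 nm. Viability was calculated as OD sample / OD untreated control × 100%.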

[7] = system: MCF-7 cells; experiment: Fluorescence microscopy of in-cell click reaction; format: cell-based; details: 1 μM azide and 1 μM cyclooctyne 5
Method in brief: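 MCF-7 cells were seeded at 5 × 10⁵ cells/mL on chambered coverglass and grown overnight at 37 °C in DMEM/F12 with 5% FBS. Azide (1 μM in reduced-serum medium) was added for 4 h, followed by three PBS (pH 7.5) washes. Cyclooctyne (1 μM) was then added for 16 h at 37 °C, followed by three more washes. Imaging used 360/40 excitation and 470/40 emission filters. Controls were azide only, cyclooctyne only, and preformed adduct. 0.1% trypan blue was used for quenching.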

[8] = reaction of 5 with benzyl azide in the same solvent system; cited from earlier work
[9] = In 50 mM phosphate buffer pH 7.0

In the case of “5-(1,2,3-Triazol-1H-yl)uridine-MFCO adduct [Compound 27]”, the εmax [1] is reported as 7100 M^−1cm^1, the “λmax(emi)” value [1, 9] is reported as 339/434 and the “λmax(emi)” value ([1]; In DMSO) is reported as 331/419. For the same compound, the Brightness ([1]; In MeOH) was 0.06 M^−1cm^1, the Stokes shift ([1]; In MeOH) was 58 nm and the “λmax(abs)” value ([1]; In MeOH) was 269 nm. The “λmax(emi)” value ([1]; In MeOH) was 327/412 and the ΦF ([1]; In MeOH) was 0.009.
In the case of “8-(1,2,3-Triazol-1H-yl)adenosine-MFCO adduct [Compound 17]”, the εmax [1] is reported as 16400 M^−1cm^1, the “λmax(emi)” value [1, 9] is reported as 399 nm and the “λmax(emi)” value ([1]; In DMSO) is reported as 397 nm. The Brightness ([1]; In MeOH) was 0.10 M^−1cm^1, the Stokes shift ([1]; In MeOH) was 111 nm and the “λmax(abs)” value ([1]; In MeOH) was 271 nm. The “λmax(emi)” value ([1]; In MeOH) was 399 nm, the “λmax(exc)” value ([1]; In MeOH) was 288 nm and the ΦF ([1]; In MeOH) was 0.006. For the same compound, the τ1 ([2]; In MeOH) was 0.10 ns, the τ2 ([2]; In MeOH) was 0.90 ns and the τ3 ([2]; In MeOH) was 5.30 ns. For the same compound, the f1 ([2]; In MeOH, fractional contribution of τ1) was 0.46%, the f2 ([2]; In MeOH, fractional contribution of τ2) was 0.39% and the f3 ([2]; In MeOH, fractional contribution of τ3) was 0.15%. For the same compound, the τaverage ([2]; in vitro (methanol solution)) was 1.20 ns.
In the case of `[N-]=[N+]=Nc1nc2c(N)ncnc2n1[C@@H]1O[C@H](CO)[C@@H](O)[C@H]1O` [Compound 1, 8-azidoadenosine], the “second order rate constant” value [3] is reported as 0.11 M⁻¹ s⁻¹ and the water solubility [4] is reported as “easily water soluble”.
With `[N-]=[N+]=Nc1nc2c(N)ncnc2n1[C@@H]1O[C@H](CO)[C@@H](O)[C@@H]1O` [Compound 2, 8-azido-9-(β-D-arabinofuranosyl)adenine] the “fluorescence of azide substrate” value [1] was “no fluorescence”, the “% Fraction Absorbed” value [5] was 18% and the “Log Pe” value [5] was −0.5 cm/s. The “Permeability (fraction absorbed)” value ([5]; 150 μM concentration) was “b Permeability for 2 at a 150 μM concentration was also 18%”, the non-cytotoxic dosage [6] was 1 µM and the “fluorescence localization in live cells” value [7] was “strong fluorescent localization to the nucleus”. For the same compound, the water solubility [4] was “easily water soluble”.
With `[N-]=[N+]=Nc1nc2c(N)ncnc2n1[C@H]1C[C@H](O)[C@@H](CO)O1` [Compound 4, 8-azido-2′-deoxyadenosine] the “% Fraction Absorbed” value [5] was 20% and the “Log Pe” value [5] was −0.5 cm/s.
For `OCC1C2CCC#CCCC12` (stereo not shown) [Compound 5], the non-cytotoxic dosage [6] is given as 1 µM and the “second order rate constant k” value [8] is given as 0.14 M⁻¹ s⁻¹.
For `[N-]=[N+]=Nc1nc(N)c2ncn([C@@H]3O[C@H](CO)[C@@H](O)[C@H]3O)c2n1` [Compound 19, 2-azidoadenosine], the “% Fraction Absorbed” value [5] was 22%, the “Log Pe” value [5] was −0.5 cm/s and the “fluorescence localization in live cells” value [7] was “fluorescence localized in the nucleus”.
In the case of `[N-]=[N+]=Nc1cn([C@@H]2O[C@H](CO)[C@@H](O)[C@H]2O)c(=O)[nH]c1=O` [Compound 21, 5-azidouridine], the “fluorescence of azide substrate” value [1] is reported as “no noticeable fluorescence”, the non-cytotoxic dosage [6] is reported as 1 µM and the “fluorescence localization in live cells” value [7] is reported as “fluorescence localized in the nucleus”.
